Screening results from PubChem.
CRFR2-BP antag – CRF-BP/CRF-R2 complex antagonism | HEK293 CRF-R2/CRF-BP, CRF-induced calcium fluorescence | inhibition, % at 11.8 µM | actives 0.59% (n = 350,000) | AID 588475;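 active = inhibition of the ligand-induced calcium signal above about 50% at the single tested concentration, limit read from the data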
TAAR1 agonist – human TAAR1 agonism; Q96RJ0; CHO RD-HGA16 TAAR1, Fluo-8 calcium fluorescence; vehicle wells 0%, saturating PEA agonist 100%; activation, % at 3 µM; actives 0.99% (n = 360,000); AID 624467;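 active = activation above the mean activation of all test compounds in the run plus 3 SD, cut at about 38% in these data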
Target sequence (Q96RJ0 whole entry, looked up): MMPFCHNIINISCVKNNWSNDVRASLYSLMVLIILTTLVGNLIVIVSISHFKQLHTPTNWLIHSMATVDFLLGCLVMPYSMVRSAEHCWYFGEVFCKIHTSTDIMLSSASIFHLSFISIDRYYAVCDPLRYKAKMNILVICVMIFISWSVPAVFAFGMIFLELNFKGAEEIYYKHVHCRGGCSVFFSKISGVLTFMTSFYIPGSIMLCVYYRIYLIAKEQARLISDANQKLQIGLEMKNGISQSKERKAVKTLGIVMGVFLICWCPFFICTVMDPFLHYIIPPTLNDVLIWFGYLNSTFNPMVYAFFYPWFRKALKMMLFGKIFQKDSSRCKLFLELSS
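Test system: RD-HGA16 (CHO) cells co-expressing Gα16 and hTAAR1; dosing: one-point dosing at 3 µM (nominal); timing: 17-24 h seeding, 75 min 37 °C dye, 30 min RT; signal: kinetic Fluo-8 calcium fluorescence; read-out basis: % activation relative to PEA EC100 response; controls: DMSO and PEA EC100; replicates: n 1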
ANO1 block – blocks the mouse calcium-activated chloride channel TMEM16A; Q8BHY3; HEK293 TMEM16A/YFP iodide influx fluorescence, ionomycin; normalized B-score (activity score, 25-100; higher = stronger inhibition) at 10 µM; actives 1.2% (n = 310,000); AID 588511;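 active = ratio plate-corrected score three or more library SD toward inhibition, starting fluorescence score within five deviations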;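 also: score derived from kinetic fluorescence span divided by baseline fluorescence per well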
TMEM16A act – activates or potentiates the mouse TMEM16A chloride channel; Q8BHY3; AID 623877; B-score at 10 µM; HEK293 TMEM16A/YFP-H148Q/I152L, iodide quench fluorescence; stronger effect = lower value; actives 0.3% (n = 340,000);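 active = fluorescence-ratio B-score plate-corrected deviation score at least 3 library SD below zero, with starting fluorescence score within 5 deviations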;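 also: channel opened by trigger with iodide after compound preincubation; score built on the fluorescence ratio of max minus min over baseline; more negative score means more quench and so TMEM16A activation or potentiation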
CRFBP-R2 agonist – CRF-BP/CRF-R2 complex agonism | HEK293 CRF-R2/CRF-BP, calcium dye fluorescence (FLIPR); percent of saturating CRF peptide response | activation, % at 13.2 µM | actives 0.46% (n = 350,000) | AID 588473;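 active = activation of at least 50%, plus an integration ratio under a set limit after plate pattern correction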;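 also: plate controls were neutral control wells without compound for no effect and CRF at EC100 for full effect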
TAAR1 antagonist – human TAAR1 antagonism; CHO RD-HGA16 TAAR1, Fluo-8 calcium fluorescence, antagonist; inhibition, % at 3 µM; actives 1.5% (n = 360,000);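 active = inhibition above a per-plate cutoff, the mean inhibition of test compounds on that plate plus 3 SD, cut at about 49% in these data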;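 also: 0% = DMSO plus EC80 beta-PEA response and 100% = DMSO alone without agonist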
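Test system – hTAAR1-expressing CHO RD-HGA16 cells, Gα16-coupled · Reagent – β-PEA at EC80 concentration, post-compound challenge · Compound dosing – 3 µM, single point · Timing – 140 s kinetic read after compound, 140 s after agonist · Detection – Fluo-8 intracellular calcium dye fluorescence, real-time kinetic reads · Control set – DMSO and EC80 PEA controls · Repeats – n of 1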
TAAR1 nonsel count – nonselective antagonism, TAAR1 counter-screen; AID 651780; actives 77% (n = 2,400); shares compounds with TAAR1 antagonist; inhibition, % at 3 µM; counterscreen cell line, calcium fluorescence, antagonist mode; in the data active = inhibition above about 22%;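 also: CHO-Ga16 host cells stimulated with ATP at an EC80 level; 0% = agonist EC80 plus vehicle and 100% = vehicle without agonist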
TAAR1 antag conf – human TAAR1 antagonism, confirmed. shares compounds with TAAR1 antagonist. TAAR1-expressing cells, fluorescence antagonist read-out. inhibition, % at 3 µM. actives 40% (n = 2,400); in the data active = inhibition above about 49%;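 also: CHO-Ga16 host cells challenged with agonist PEA near its EC80; 0% = agonist at EC80 plus vehicle and 100% = vehicle with no agonist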
Ga16 ag counter – nonselective Ga16 agonist in TAAR1 antagonist counter-screen; shares compounds with TAAR1 antagonist; Ga16-expressing cells, calcium fluorescence, agonist counterscreen; activation, % at 3 µM; actives 18% (n = 2,400); AID 651953; in the data active = activation above about 12%;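 also: 0% = vehicle wells and 100% = saturating stimulus response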
TAAR1 ag count – TAAR1 agonism, antagonist counter-screen; shares compounds with TAAR1 antagonist; hTAAR1 cell line, fluorescence activation, agonist mode; activation, % at 3 µM; actives 2% (n = 2,400); AID 651955; in the data active = activation above about 37%;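 also: CHO cells stably expressing TAAR1 with calcium dye readout; 0% = DMSO vehicle and 100% = full agonist response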
* hit, by the source's call; i = inactive; nt = no result shown. Sampled rows, rich in hits. Any-hit rate of the full collection: about 3.9%.

SMILES	CRFR2-BP antag	TAAR1 agonist	ANO1 block	TMEM16A act	CRFBP-R2 agonist	TAAR1 antagonist	TAAR1 nonsel count	TAAR1 antag conf	Ga16 ag counter	TAAR1 ag count
Cc1cc(C)cc(NC(=O)Cc2ccc(NC3=NC4CS(=O)(=O)CC4S3)cc2)c1 (stereo unspecified)	11	0	i	i	-1	-11	nt	nt	nt	nt
Cc1ccc([C@H]2C[C@H](n3cc(-c4ccc(F)cc4)nn3)[C@@H](O)CN2CC2CCCCC2)cc1	11	-1	nt	nt	6	-9	nt	nt	nt	nt
Cc1ccc(O)c(C(=O)c2cc(C#N)c(=O)n(C(C)c3ccccc3)c2)c1 (stereo unspecified)	0	-1	i	i	-1	3	nt	nt	nt	nt
O=C(C1=C[C@@H](c2csc3ccccc23)C[C@@H](OCc2ccc(CO)cc2)O1)N1CCOCC1	7	32	i	i	0	57*	26*	35	6	6
Cc1sc2ncnc(N3CCC(C(=O)Nc4cc(S(C)(=O)=O)ccc4Cl)CC3)c2c1C	-5	14	i	i	0	61*	26*	38	8	4
COc1ccc2cc(-c3cc(C(=O)OCC(=O)NC4CCS(=O)(=O)C4)c4ccccc4n3)ccc2c1 (stereo unspecified)	10	16	i	i	4	59*	41*	51*	12*	9
O=C(Cc1ccc(F)cc1)Nc1nc(-c2ccc(F)cc2)cs1	12	4	i	i	0	82*	46*	57*	7	-1
O=C(NNC(=S)Nc1ccccc1)c1cc(-c2cccnc2)nc2ccccc12	-2	7	i	i	0	21	nt	nt	nt	nt
COc1ccc(CCNC2=C(Cl)C(=O)N(CCc3ccccc3)C2=O)cc1OC	10	13	i	i	0	74*	38*	46	8	4
Cc1ccc(NC(=S)N2CCN(c3ccccn3)CC2)cc1C	5	10	i	i	-2	-18	nt	nt	nt	nt
COC(=O)Nc1ccc(S(=O)(=O)NNC(=O)c2c(O)c3ccccc3n(C)c2=O)cc1	2	2	i	i	0	-29	nt	nt	nt	nt
O=C1Cc2cccc(=O)c(O)c2C(=O)O1	-13	2	nt	nt	0	-14	nt	nt	nt	nt
C[C@@H]1CC=C[C@@H]2[C@H]1C(=O)N(Cc1ccccc1)[C@H]2c1cccc(C#Cc2ccccc2)c1	5	0	nt	nt	5	-24	nt	nt	nt	nt
Brc1ccc(-c2nnc(Cc3ccccc3)o2)cc1	10	5	i	i	-4	-16	nt	nt	nt	nt
CCN(CC)C(=O)c1cccc(-c2csc(C(C)(O)c3ccc(OC)cc3)n2)c1 (stereo unspecified)	nt	16	nt	nt	nt	86*	40*	60*	15*	17
C[C@H](NC(=O)c1nc[nH]c1C(=O)NCC(=O)OCc1ccccc1)c1ccccc1	20	17	i	i	-3	64*	32*	50*	8	9
Cc1ccc(SCC(=O)OCC(=O)N(CC(C)C)c2c(N)n(Cc3ccccc3)c(=O)[nH]c2=O)cc1C	4	2	i	i	-1	5	nt	nt	nt	nt
CC[n+]1ccccc1/C=C/c1ccc(N(C)C)cc1	-9	9	nt	i	8	14	nt	nt	nt	nt
C=CCn1c(CCCOc2ccc(Cl)cc2Cl)nnc1SCC(=O)Nc1nccs1	-5	26	i	nt	0	49*	32*	41	7	12
CCOc1ccccc1N1CCN(C(=O)c2cc(S(=O)(=O)N(C)C)ccc2N2CCCC2)CC1	-14	19	nt	i	0	57*	20	47	9	9
O=C(Cc1cccs1)Nc1nc(-c2ccc(F)c(F)c2)cs1	-1	7	i	i	0	72*	39*	55*	6	3
CC(C)CCN1CC(=O)N2[C@@H](Cc3c([nH]c4ccccc34)C2(C)C)C1=O	-13	13	i	i	-1	31	nt	nt	nt	nt
COc1ccc(Br)cc1CN(C)C(=O)c1ccccc1OCc1c(C)noc1C	9	9	i	i	-1	57*	23*	33	7	4
Cc1cc(C)cc(OCC(O)CN2CC(C)OC(C)C2)c1 (stereo unspecified)	10	0	i	i	-1	9	nt	nt	nt	nt
NS(=O)(=O)c1cccc(NC(=O)c2cc(-c3cccs3)nc3ccccc23)c1	-14	11	i	i	3	67*	37*	50*	8	10
SMILES	CRFR2-BP antag	TAAR1 agonist	ANO1 block	TMEM16A act	CRFBP-R2 agonist	TAAR1 antagonist	TAAR1 nonsel count	TAAR1 antag conf	Ga16 ag counter	TAAR1 ag count
COc1ccc(C(CNC(=O)C(Cc2ccccc2)NC(N)=O)N(C)C)cc1 (stereo unspecified)	-5	-4	i	i	0	103*	6	-2	1	2
Cc1ccc(CNC(=O)Cn2cnc3cc([N+](=O)[O-])ccc3c2=O)cc1	5	21	i	i	2	-4	nt	nt	nt	nt
O=C(N/N=C\c1cccc(F)c1)c1ccc(-c2ccccc2)cc1	15	-1	i	i	0	57*	-5	29	0	-2
COc1ccc(CN(C)C(=O)[C@H]2O[C@@H](n3ccc(=O)[nH]c3=O)[C@H](O)[C@@H]2O)cc1OC	nt	1	nt	nt	nt	8	nt	nt	nt	nt
Cc1ccc(-c2cc(C(=O)Nc3cc(C(=O)O)ccc3C)c3ccccc3n2)cc1	3	11	i	i	-1	16	nt	nt	nt	nt
COc1ccc(/C=N\NC(=O)c2ccc(-c3ccccc3)cc2)cc1COC(C)=O	1	1	i	i	1	52*	26*	43	6	3
CC12CCC3C(CCC4CC(O)CCC43C)C1CC(O)C2 (stereo unspecified)	8	20	nt	i	10	79*	35*	56*	12*	10
CCOc1ccc(C(C(=O)NCC2CCCO2)N(Cc2ccccc2)C(=O)c2snc(C(N)=O)c2N)cc1 (stereo unspecified)	5	21	i	i	-1	57*	35*	57*	12*	18
COC(=O)C(c1ccccc1)C(CC(=O)c1ccccc1)c1ccccc1 (stereo unspecified)	49	-1	nt	nt	-3	76*	14	32	2	-1
C[C@@H]1CNC(=O)c2c(C(=O)N[C@@H](Cc3c[nH]c4ccccc34)C(=O)OC(C)(C)C)ncn21	-8	12	nt	nt	0	58*	30*	43	9	12
